Laboratory results from ChEMBL document CHEMBL4270544, “Design, synthesis and biological evaluation of a novel tubulin inhibitor 7a3 targeting the colchicine binding site” (Eur J Med Chem, 2018).
pIC50: −log10 of the molar value. Activity calls are given as the source filed them. The calls are words filed in the database; no cut-off is given here.

Legend:
[1] = tested on: SK-OV-3; assay: Antimigratory activity against human SKOV3 cells assessed as wound closure at 80 nM after 24 hrs by microscopy based scratch wound assay (reference value: 79.5 +/- 2.8%); format: functional
[2] = tested on: SK-OV-3; assay: Induction of apoptosis in human SKOV3 cells assessed as late apoptotic cells at 80 nM after 48 hrs by Annexin-V-FITC/propidium iodide staining based flow cytometry (reference value: 3.93%); format: functional
[3] = tested on: SK-OV-3; assay: Antiproliferative activity against human SKOV3 cells after 72 hrs by CCK8 assay; format: functional, cell-based; details: SK-OV-3, 72 h
Summary of the method: (§1)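 CCK-8 proliferation assay with CA-4 as positive control. IC50 is the concentration giving 50% inhibition of proliferation. Mean ± SEM from three independent experiments.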

[4] = tested on: SK-OV-3; assay: Inhibition of tubulin assembly in human SKOV3 cells assessed as abnormal mitotic spindle formation at 10 to 1000 nM after 24 hrs by DAPI staining based immunofluorescence microscopic method; format: functional, cell-based
Summary of the method: (§2)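 SK-OV-3 cells exposed to DMSO or 10, 100 or 1000 nM for 24 h. Fixed in methanol, stained with FITC anti-β-tubulin antibody, counterstained with DAPI, and imaged by confocal microscopy.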

[5] = tested on: SK-OV-3; assay: Induction of apoptosis in human SKOV3 cells assessed as necrotic cells at 80 nM after 48 hrs by Annexin-V-FITC/propidium iodide staining based flow cytometry (reference value: 0.67%); format: functional
[6] = tested on: SK-OV-3; assay: Antimigratory activity against human SKOV3 cells assessed as number of migrated cells at 50 nM after 24 hrs by crystal violet staining based transwell migration assay (reference value: 49.3 to 50.7); format: functional
[7] = tested on: SK-OV-3; assay: Cell cycle arrest in human SKOV3 cells assessed as accumulation at G0/G1 phase at 80 nM after 24 hrs by propidium iodide staining based flow cytometry (reference value: 67.79%); format: functional
Summary of the method: (§3)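 SK-OV-3 cells exposed to 40, 80 or 160 nM for 24 h, with untreated cells as control. Stained with PI and analysed by flow cytometry for phase distribution. Mean ± SEM of three independent experiments; t-test against control.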

[8] = tested on: SK-OV-3; assay: Inhibition of tubulin assembly in human SKOV3 cells assessed as disorganized microtubule polymerization at 10 to 1000 nM after 24 hrs by DAPI staining based immunofluorescence microscopic method; format: functional, cell-based; summary of the method: as §2
[9] = Tmax in C57 mouse at 50 mg/kg, ip administered as single dose by LC-MS/MS analysis; format: ADME, organism-based; details: in vivo
Summary of the method: (§4)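 Male C57 mice, one intraperitoneal dose. Blood drawn from submaxillary vein at 0, 5, 15, 30 min and 1, 2, 4, 8, 12, 24 h. Plasma measured by LC/MS/MS in MRM mode with CA-4 as internal standard. Calibration by weighted linear regression over 0.01–500 ng/mL. Parameters obtained by non-compartmental analysis.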

[10] = tested on: SK-OV-3; assay: Induction of apoptosis in human SKOV3 cells assessed as necrotic cells at 160 nM after 48 hrs by Annexin-V-FITC/propidium iodide staining based flow cytometry (reference value: 0.67%); format: functional
[11] = species on record: Bos taurus; assay: Inhibition of bovine MAP-rich tubulin polymerization at 40 uM measured every 1 min for 30 mins relative to control
Summary of the method: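 Purified tubulin polymerization followed at 37 °C by absorbance at 340 nm, read every 1 min for 30 min. Test concentrations 2.5, 10 and 40 µM. CA-4 at 10 µM served as positive control and DMSO (1%, v/v) as vehicle. Polymerization is expressed relative to the vehicle group.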

[12] = tested on: Mus musculus; assay: Toxicity in Balb/c mouse xenografted with human SKOV3 cells assessed as pathological changes in liver at 50 mg/kg, ip administered every two days for three times by hematoxylin and eosin staining based assay; format: organism-based; details: in vivo
Summary of the method: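 In SK-OV-3 xenografted Balb/c nude mice dosed 50 mg/kg intraperitoneally in 5% DMSO/olive oil every two days, three times, organs were collected and examined after H&E staining.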

[13] = tested on: Mus musculus; assay: Toxicity in Balb/c mouse xenografted with human SKOV3 cells assessed as body weight loss at 50 mg/kg, ip administered every two days for three times measured during compound dosing; format: organism-based; details: in vivo
Summary of the method: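 Six-week-old Balb/c nude mice given subcutaneous SK-OV-3 cells in the back. Randomised into three groups at about 200 mm3 tumour size. Dosed 50 mg/kg intraperitoneally in 5% DMSO/olive oil every two days, three times; vehicle group as control. Tumour volume and body weight tracked; six animals per group, mean ± SEM, t-test.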

[14] = tested on: SK-OV-3; assay: Antimigratory activity against human SKOV3 cells assessed as number of migrated cells at 25 nM after 24 hrs by crystal violet staining based transwell migration assay (reference value: 49.3 to 50.7); format: functional
[15] = tested on: SK-OV-3; assay: Induction of apoptosis in human SKOV3 cells assessed as live cells at 80 nM after 48 hrs by Annexin-V-FITC/propidium iodide staining based flow cytometry (reference value: 94.43%); format: functional
[16] = tested on: SK-OV-3; assay: Induction of apoptosis in human SKOV3 cells assessed as early apoptotic cells at 80 nM after 48 hrs by Annexin-V-FITC/propidium iodide staining based flow cytometry (reference value: 0.97%); format: functional
[17] = tested on: MDA-MB-231; assay: Antiproliferative activity against human MDA-MB-231 cells after 72 hrs by CCK8 assay; format: functional, cell-based; details: MDA-MB-231, 72 h; summary of the method: as §1
[18] = tested on: SK-OV-3; assay: Induction of apoptosis in human SKOV3 cells assessed as early apoptotic cells at 160 nM after 48 hrs by Annexin-V-FITC/propidium iodide staining based flow cytometry (reference value: 0.97%); format: functional
[19] = Terminal half life in C57 mouse at 50 mg/kg, ip administered as single dose by LC-MS/MS analysis; format: ADME, organism-based; details: in vivo, read-out: beta t1/2 (converted); summary of the method: as §4
[20] = tested on: CT26; assay: Antiproliferative activity against mouse CT26 cells after 72 hrs by CCK8 assay; format: functional, cell-based; details: CT26, 72 h; summary of the method: as §1
[21] = tested on: SK-OV-3; assay: Antimigratory activity against human SKOV3 cells assessed as number of migrated cells at 100 nM after 24 hrs by crystal violet staining based transwell migration assay (reference value: 49.3 to 50.7); format: functional
[22] = tested on: SK-OV-3; assay: Cell cycle arrest in human SKOV3 cells assessed as accumulation at G2/M phase at 40 nM after 24 hrs by propidium iodide staining based flow cytometry (reference value: 24.99%); format: functional; summary of the method: as §3
[23] = tested on: SK-OV-3; assay: Cell cycle arrest in human SKOV3 cells assessed as accumulation at S phase at 160 nM after 24 hrs by propidium iodide staining based flow cytometry (reference value: 18.09%); format: functional; summary of the method: as §3
[24] = tested on: SK-OV-3; assay: Cell cycle arrest in human SKOV3 cells assessed as accumulation at S phase at 80 nM after 24 hrs by propidium iodide staining based flow cytometry (reference value: 18.09%); format: functional; summary of the method: as §3
[25] = tested on: SK-OV-3; assay: Induction of apoptosis in human SKOV3 cells assessed as late apoptotic cells at 160 nM after 48 hrs by Annexin-V-FITC/propidium iodide staining based flow cytometry (reference value: 3.93%); format: functional
[26] = tested on: Mus musculus; assay: Area under the first moment curve (0 to infinity) in C57 mouse at 50 mg/kg, ip administered as single dose by LC-MS/MS analysis; format: ADME, organism-based; details: in vivo; summary of the method: as §4
[27] = Elimination rate constant in C57 mouse at 50 mg/kg, ip administered as single dose by LC-MS/MS analysis; format: ADME, organism-based; details: in vivo; summary of the method: as §4
[28] = Cmax in C57 mouse at 50 mg/kg, ip administered as single dose by LC-MS/MS analysis; format: ADME, organism-based; set-up: dose 50 mg/kg, route intraperitoneal; details: in vivo; summary of the method: as §4
[29] = AUC (0 to 24 hrs) in C57 mouse at 50 mg/kg, ip administered as single dose by LC-MS/MS analysis; format: ADME, organism-based; set-up: dose 50 mg/kg, time < 24 hr, route intraperitoneal; details: in vivo; summary of the method: as §4

- pIC50 [3]: 7.77
- Tmax [9]: 15 min
- inhibition [11]: 85.3%
- pIC50 [17]: 7.51
- half-life [19]: 100 min
- pIC50 [20]: 7.24
- AUMC [26]: 1785 hr.hr.ng/ml
- k el [27]: 0.000117 s⁻¹
- Cmax [28]: 882 ng/mL
- AUC(0-t) at 24 h [29]: 1140 ng·h/mL
SMILES: CCOc1ccc(-c2cn(C)nc2-c2cc(OC)c(OC)c(OC)c2)cc1
- Activity [1]: 44.3%
- Activity [2]: 18.67%
- inhibition [4]: Active
- Activity [5]: 2.72%
- Activity [6]: 21.7
- Activity [7]: 41.2%
- inhibition [8]: Active
- Activity [10]: 1.28%
- Activity [12]: Non-Toxic
- Activity [13]: Non-Toxic
- Activity [14]: 27.3
- Activity [15]: 73.56%
- Activity [16]: 5.05%
- Activity [18]: 9.46%
- Activity [21]: 18.3
- Activity [22]: 24.6%
- Activity [23]: 26.16%
- Activity [24]: 24.15%
- Activity [25]: 47.36%
